An excerpt weighted towards active compounds, which were near 3.1% of everything screened.
KCNQ1 pot: potentiators or activators of KCNQ1 channel, primary screen, cell-based, thallium flux, high-throughput. Potassium voltage-gated channel subfamily KQT member 1 (Homo sapiens), P51787. CHO-K1 KCNQ1, thallium flux FluxOR fluorescence; hits give high values. B-score at 10 µM. actives 0.35% (n = 310,000). AID 2648, 2010;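 active means fluorescence ratio B-score, a plate-corrected score, at least three library SD, with initial intensity B-score within 5 SD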
Target sequence (P51787 whole entry, looked up): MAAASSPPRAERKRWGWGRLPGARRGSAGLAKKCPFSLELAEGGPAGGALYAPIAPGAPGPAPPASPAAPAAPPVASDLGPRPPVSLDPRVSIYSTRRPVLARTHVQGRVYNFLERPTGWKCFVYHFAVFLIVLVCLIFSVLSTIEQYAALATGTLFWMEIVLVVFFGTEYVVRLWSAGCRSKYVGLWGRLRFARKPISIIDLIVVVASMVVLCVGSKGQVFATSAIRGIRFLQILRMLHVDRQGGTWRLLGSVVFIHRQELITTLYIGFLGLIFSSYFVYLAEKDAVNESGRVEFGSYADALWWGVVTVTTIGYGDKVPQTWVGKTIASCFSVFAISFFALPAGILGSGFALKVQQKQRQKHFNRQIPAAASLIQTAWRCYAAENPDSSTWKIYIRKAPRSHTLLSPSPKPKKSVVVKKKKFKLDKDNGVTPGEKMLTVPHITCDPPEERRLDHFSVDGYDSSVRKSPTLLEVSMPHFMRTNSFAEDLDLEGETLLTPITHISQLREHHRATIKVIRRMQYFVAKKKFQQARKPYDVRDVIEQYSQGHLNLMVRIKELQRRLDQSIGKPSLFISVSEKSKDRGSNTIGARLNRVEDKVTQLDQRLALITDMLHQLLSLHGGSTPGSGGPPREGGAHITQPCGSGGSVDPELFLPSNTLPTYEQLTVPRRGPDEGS
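Assay system: CHO-K1 cells stably expressing KCNQ1. Medium: assay buffer for compound exposure, DMSO matched across wells. Timing: 37 °C overnight plating, 90-min dark dye load, 20-min compound pretreatment. Signal: kinetic FluxOR fluorescence, 10 s baseline plus 110 s post-stimulus.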
hERG rescue: hERG rescue from dofetilide block, primary screen, cell-based, CHO-hERG, FluxOR thallium flux, dofetilide IC70; dofetilide IC70 present; actives 0.51% (n = 310,000); Voltage-gated inwardly rectifying potassium channel KCNH2 (Homo sapiens), Q12809; activation (rescue from dofetilide block), less the hit threshold, % at 10 µM;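 active means activation above the mean of controls blocked by dofetilide plus 5 SD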;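 further: thallium influx through hERG after potassium depolarization seen as dye fluorescence rise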
KCNK9 block: KCNK9 potassium channel inhibitors, primary screen, HEK293 cells, thallium flux; AID 488922, 2010; B-score at 10 µM; Potassium channel subfamily K member 9 (Homo sapiens), Q9NPC2; actives 1.2% (n = 310,000); FluxOR thallium flux fluorescence; hits give low values;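 active means ratio B-score over 3 SD below the library mean, with starting fluorescence within 5 SD of its mean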;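 further: negative B-score means less thallium flux so channel inhibition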
KCNQ1 inh: inhibitors of human KCNQ1 channel, primary screen, cell-based, thallium flux, high-throughput; CHO-K1 KCNQ1, FluxOR thallium flux fluorescence; hits give high values; B-score at 10 µM; actives 1.3% (n = 310,000);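 active means compounds whose thallium flux B-score, printed positive for inhibition, exceeds three library SD while starting fluorescence stays within three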;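 further: channel opened by potassium depolarization with thallium stimulus after 20 min compound exposure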
KCNK3 inh: human KCNK3 channel inhibitors, primary screen, CHO cells, FluxOR thallium flux, B-score. FluxOR fluorescence; hits give low values. actives 0.84% (n = 340,000). Potassium channel subfamily K member 3 (Homo sapiens), O14649. B-score at 10 µM;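 active means B-score under library mean minus 4 SD, starting fluorescence ratio at most library mean plus 5 SD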;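 further: more negative B-score means stronger inhibition of thallium flux through KCNK3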
KCNK9 block conf: KCNK9 potassium channel inhibitors, confirmation, HEK293 cells, thallium flux, duplicate | shares compounds with KCNK9 block | inhibition, % at 10 µM | actives 43% (n = 4,900) | AID 492992, 2010 | FluxOR thallium flux fluorescence;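 active means thallium signal inhibited by more than 5 SD of the compound-free buffer control wells, on both duplicate plates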;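 further: 0% = assay buffer control wells without compound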
Kir2-1 spec: mouse Kir2.1 channel inhibition, confirmation, selectivity assay for KCNK9 modulator project, cell-based, HEK293, thallium flux; actives 4% (n = 4,900); shares compounds with KCNK9 block; Kir2.1 cells, FluxOR thallium flux fluorescence; AID 492993, 2010; inhibition, % at 10 µM;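 active means thallium signal drop more than 5 SD beyond the mean of the no-compound control wells, seen in both duplicate plates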;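 further: signal is fluorescence rise after thallium addition divided by baseline fluorescence; plate controls were assay buffer only for no effect and full block by chlorpromazine control for full effect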
HEK293 Tl ctr: thallium flux in non-induced HEK293 cells, confirmation, counter-screen for KCNK9 inhibitor project, cell-based, second counter screen, non-induced KCNK9-HEK293; shares compounds with KCNK9 block; FluxOR thallium flux; inhibition, % at 10 µM; actives 40% (n = 4,900); AID 492997, 2010;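 active means thallium signal drop beyond 5 SD of the untreated control mean, on both duplicate plates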;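 further: plate controls were buffer only IC0 wells for no effect and SID17386958 at its maximal inhibitory level for full effect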
* marks the source's active call; other numbers are inactive results; i = inactive; nt = no result shown.

SMILES	KCNQ1 pot	hERG rescue	KCNK9 block	KCNQ1 inh	KCNK3 inh	KCNK9 block conf	Kir2-1 spec	HEK293 Tl ctr
O=C(NCC1COc2ccccc2O1)c1ccc(Cl)c(S(=O)(=O)N2CCCC2)c1 (centres undefined)	nt	nt	nt	nt	i	nt	nt	nt
Cc1ccc(C(=O)c2no[n+]([O-])c2C(=O)c2ccc(C)cc2)cc1	i	-26.1	i	i	i	nt	nt	nt
CN1c2ccccc2-c2nc3ccccc3n2C1c1cccs1 (centres undefined)	i	-14.0	-8.58*	i	i	37.5%*	i	41.5%*
O=C(c1cc(-c2ccccc2Cl)nc2ccccc12)N1CCC1	i	-17.1	i	i	i	nt	nt	nt
CN(CC(=O)NC(=O)NCc1ccccc1)Cc1ccc(Cl)c(Cl)c1	i	-8.8	i	i	i	i	i	i
CCOC(=O)c1c(C)[nH]c(N=Nc2cccc(OC)c2)c1C	i	-19.4	-11.6*	i	i	62.0%*	i	i
COc1ccc(OC)c(NC(=S)N(CCc2c(C)[nH]c3ccc(C)cc23)Cc2cccs2)c1	i	-18.7	-9.36*	i	i	34.0%*	i	30.5%*
COc1ccc(S(=O)(=O)NC2CC(=O)N(c3cccc(F)c3)C2)cc1OC (centres undefined)	i	-1.2	i	i	i	nt	nt	nt
CCOc1ccccc1N1CCN(Cc2ccc(Br)s2)CC1	i	-7.8	i	i	i	i	i	i
COc1ccc(-c2cc(C(F)(F)F)n3ncc(C(=O)N(C)Cc4ccccc4)c3n2)cc1	i	-14.6	i	i	i	i	i	i
Cc1cc(C)n(-c2ccc(C(=O)NCC(=O)Nc3cc(Cl)ccc3Cl)cc2)n1	nt	nt	nt	nt	i	nt	nt	nt
O=C(CO/N=C/c1ccccc1OC(F)F)N1CCc2ccccc21	i	-5.5	i	i	i	nt	nt	nt
Cc1ccc(Cl)cc1NS(=O)(=O)Cc1ccccc1	i	-5.9	i	i	i	i	i	i
COc1ccc(CC(C)N2CCN(c3cccc(C(F)(F)F)c3)CC2)cc1OC (centres undefined)	i	-5.2	i	i	i	i	i	i
Cc1ccc(-c2nc3cnccn3c2Nc2ccc3c(c2)OCO3)cc1	i	-6.7	-8.57*	i	i	44.5%*	i	i
Cc1ccc(C2N=C(N)Nc3nc(=O)c4ccccc4n32)cc1 (centres undefined)	i	-8.5	i	i	i	nt	nt	nt
COc1ccc(C(=O)Nc2oc(-c3ccccc3)c(-c3ccccc3)c2C#N)cc1OC	i	-11.4	-9.25*	i	i	49.0%*	i	38.5%*
COc1ccc2c(C)c(C(=O)N3CCN(Cc4ccccc4)CC3)oc2c1	i	-7.8	i	i	i	i	i	i
CC(=O)c1c(C)[nH]c(C(=O)NCCc2c[nH]c3ccccc23)c1C	i	-7.6	i	i	i	nt	nt	nt
Cc1cccc(C(=O)OCC(=O)c2csc(N3CCCCC3)n2)c1[N+](=O)[O-]	nt	nt	nt	nt	i	nt	nt	nt
CN(Cc1cnn(-c2ccc(F)cc2)c1)Cc1nc(Cc2ccccc2)no1	i	-14.1	i	i	i	i	i	i
COc1ccccc1NC(=O)C(C)OC(=O)C(C)SCC(=O)Nc1ccc(C)cc1 (centres undefined)	nt	nt	nt	nt	i	nt	nt	nt
CN(C)C(=O)c1cc(C(=O)c2c(F)cccc2F)c[nH]1	i	-6.3	i	i	i	nt	nt	nt
COc1ccc(C2=Nc3ccc(C)cc3C(c3ccccc3)N2CC(=O)NN)cc1 (centres undefined)	i	-10.7	i	i	i	nt	nt	nt
O=C(Nc1cccnc1)Nc1cccc(F)c1	i	-5.7	i	i	i	nt	nt	nt
SMILES	KCNQ1 pot	hERG rescue	KCNK9 block	KCNQ1 inh	KCNK3 inh	KCNK9 block conf	Kir2-1 spec	HEK293 Tl ctr
CN(C)CCn1c(=O)n(-c2cccc(Cl)c2)c(=O)c2c3c(sc21)CCCCC3	i	-12.5	i	i	i	i	i	i
COc1cccc(/C=C2\SC(=S)N(CC3CCCO3)C2=O)c1 (centres undefined)	i	-6.8	i	i	i	i	i	i
COc1ccc(CN2C(=NC(=O)C3CCCCC3)SC3CS(=O)(=O)CC32)cc1 (centres undefined)	i	-7.8	i	i	i	nt	nt	nt
COc1cc([N+](=O)[O-])ccc1NC(=S)NNC(=O)c1ccc2c(c1)OCO2	i	-10.5	i	10*	i	i	i	i
N=C1/C(=C\c2ccc(-c3ccc(C(=O)O)cc3)o2)C(=O)N=C2SC=C(c3ccccc3)N12	i	-17.1	i	i	i	nt	nt	nt
O=C1Nc2cccnc2N(C(=O)CCl)c2ccccc21	i	-8.3	i	i	i	nt	nt	nt
N=C1SC(CC(=O)Nc2ccccc2[N+](=O)[O-])C(=O)N1c1ccccc1 (centres undefined)	i	-9.7	i	i	i	nt	nt	nt
COc1cc(CN2CCN(c3cc(C)ccc3C)CC2)cc([N+](=O)[O-])c1O	i	-12.7	i	i	nt	i	i	i
CCCCNC(=O)c1onc(CSc2ccc(F)cc2)c1C(=O)NCCCC	i	-11.4	i	i	i	i	i	i
S=c1nc2[nH]c3ccccc3c2n[nH]1	nt	nt	nt	nt	i	nt	nt	nt
CCC(CC)NC(=O)CN1CCN(S(=O)(=O)c2cccs2)CC1	nt	nt	nt	nt	i	nt	nt	nt
CCOCCOC(=O)COC(=O)c1ccccc1NC(=O)c1ccccc1	i	-13.0	i	i	i	i	i	i
COc1ccccc1C/C(N)=N/OC(=O)COc1cccc2ccccc12	i	-12.1	i	i	i	i	i	i
COc1ccc(NS(=O)(=O)c2cc(NC(=O)CCSc3ccccc3)ccc2OC)cc1	i	1.3	i	i	i	i	i	i
O=C(CCn1cccn1)N1CCCC(N2CCN(c3cccc(Cl)c3)CC2)C1 (centres undefined)	i	-1.0	i	i	i	nt	nt	nt

Screens as filed in PubChem BioAssay.
